From ChEMBL document CHEMBL1770060, “Diaryl urea analogues of SB-334867 as orexin-1 receptor antagonists” (Bioorg Med Chem Lett, 2011) come the findings set out here.

Calls of active or inactive are those of the source. The rule behind the calls is not given here. Bounds are passed on as bounds.

For test [1], the target named is T1, Orexin receptor type 2 (Homo sapiens) (UniProt O43614).
T1 sequence (whole entry): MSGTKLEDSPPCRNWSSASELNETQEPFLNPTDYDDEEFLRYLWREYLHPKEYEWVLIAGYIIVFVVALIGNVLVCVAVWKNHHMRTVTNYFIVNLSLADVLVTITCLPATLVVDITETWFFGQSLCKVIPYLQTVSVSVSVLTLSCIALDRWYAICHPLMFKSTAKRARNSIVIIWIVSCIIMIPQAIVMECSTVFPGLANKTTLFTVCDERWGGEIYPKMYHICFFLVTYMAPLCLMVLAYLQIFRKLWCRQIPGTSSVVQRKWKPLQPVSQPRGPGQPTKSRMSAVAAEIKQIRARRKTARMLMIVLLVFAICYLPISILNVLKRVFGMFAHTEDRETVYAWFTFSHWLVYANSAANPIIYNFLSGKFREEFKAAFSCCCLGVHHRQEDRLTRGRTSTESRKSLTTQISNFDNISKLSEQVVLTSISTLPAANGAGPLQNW
The test is described as follows: Agonist activity at OX2 receptor expressed in CHO cells at 10 uM by FlexStation assay. Format: functional, cell-based. Summed up: (§1)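 Separate cell lines stably expressing OX1 or OX2 receptor were loaded with calcium-sensitive dye for 1 h. Compounds were tested alone at 10 µM for intrinsic agonist activity, read as a rise in fluorescence (intracellular calcium) on the FlexStation.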

In test [2] the target is T2, Orexin/Hypocretin receptor type 1 (Homo sapiens) (UniProt O43613).
T2 sequence (whole entry): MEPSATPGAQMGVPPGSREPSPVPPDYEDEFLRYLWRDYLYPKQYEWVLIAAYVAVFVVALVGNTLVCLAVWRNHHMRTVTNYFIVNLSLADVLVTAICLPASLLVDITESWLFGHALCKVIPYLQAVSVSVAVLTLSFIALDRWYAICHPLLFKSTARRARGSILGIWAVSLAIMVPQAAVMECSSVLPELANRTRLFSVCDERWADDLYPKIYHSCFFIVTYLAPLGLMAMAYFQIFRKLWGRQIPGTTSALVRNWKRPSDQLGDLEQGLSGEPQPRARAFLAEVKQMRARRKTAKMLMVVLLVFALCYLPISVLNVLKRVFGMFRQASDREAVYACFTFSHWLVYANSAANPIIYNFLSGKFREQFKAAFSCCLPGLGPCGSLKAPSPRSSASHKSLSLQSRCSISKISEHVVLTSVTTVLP
The test is described as follows: Antagonist activity at OX1 receptor expressed in CHO cells assessed as inhibition of orexin-A-induced calcium mobilization by FlexStation assay. Format: functional, cell-based. Summed up:
(§2)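 Cells stably expressing OX1 or OX2 receptor, dye-loaded 1 h. EC50s came from a three-parameter logistic fit. Ke = [L]/(DR−1), DR = A'/A. Duplicates; ≥3 (OX1) or ≥2 (OX2) independent experiments.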

Test [3] addresses T1, Orexin receptor type 2 (Homo sapiens). The test is described as follows: Antagonist activity at OX2 receptor expressed in CHO cells assessed as inhibition of orexin-A-induced calcium mobilization by FlexStation assay. In kind it is functional, cell-based. The method, boiled down:
as §2
For orientation: Calcium flux is commonly read through the fluorescence of an indicator in the cells.

For test [4], the target named is T2, Orexin/Hypocretin receptor type 1 (Homo sapiens). Kind of test: Agonist activity at OX1 receptor expressed in CHO cells at 10 uM by FlexStation assay. In kind it is functional, cell-based. The method, boiled down:
as §1

Test [5] is described as follows: Selectivity ratio of Ke for OX2 receptor to Ke for OX1 receptor.

As for `O=C(Nc1ccc2c(c1)OCO2)Nc1ccnc2c(F)cccc12`, the outcome in test [1] and in test [4] was inactive. Besides, the Ke was 13.4 nM in test [2] and 1620 nM in test [3].

For `CN(C)c1ccc(CC(=O)Nc2ccnc3c(F)cccc23)cc1`, the result in test [1] and in test [4] was inactive. Moreover, the Ke in test [2] and in test [3] was greater than 10000 nM throughout.

As to `COc1ccc(NC(=O)Nc2ccnc3c(F)cccc23)cc1OC`, the outcome in test [1] and in test [4] was inactive. The Ratio Ke in test [5] was greater than 10. The Ke is 965 nM in test [2] and greater than 10000 nM in test [3].

`Cc1nc2ccc(NC(=O)Nc3ccnc4cccnc34)cc2o1`: the result in test [1] and in test [4] was inactive. For the same compound, the Ratio Ke in test [5] was 50. Also, the Ke in test [2] was determined as 45 nM; in test [3] it was 1190 nM.
